NOD2-RIPK2 inh: blocks binding of human NOD2 to RIPK2; O43353; CHO BLA complementation NOD2-RIPK2, CCF4 ratio; inhibition, % at 4.98 µM; 0.38% of 360,000 active; in the data active = inhibition above about 21%
MC4R antagonist: antagonists of human melanocortin 4 receptor (MC4R); P32245; MC4R-expressing cells, MTII-stimulated cAMP, LANCE TR-FRET; inhibition, % at 6.5 µM; 0.48% of 360,000 active; AID 540295;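 active = inhibition above its plate's cutoff, the mean of tested wells on that plate plus 3 SD, cut at about 29% in these data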
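system = U2OS cells with stable human MC4R expression | also added = Melanotan II challenge after compound preincubation | dosing = one concentration, 6.5 µM nominal | incubation = compound 30 min, challenge 1 h, detection 1 h | measured by = TR-FRET with Eu-cAMP and labeled anti-cAMP, 671 nm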
MC4R barr agon: human MC4R agonism via beta-arrestin. P32245. U2OS MC4R beta-arrestin complementation, luminescence; percent of melanotan II response, DMSO zero. activation, % at 8.9 µM. 0.98% of 360,000 active;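 active = activation above a per-plate cutoff, the mean activation of sample wells on that plate plus 3 SD, cut at about 8% in these data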
TLR9-MyD88 inh: blocks human TLR9 binding to MyD88; 0.21% of 340,000 active; AID 504734; Q9NR96+Q99836; inhibition, % at 4.98 µM; CHO BLA complementation TLR9-MyD88, CCF4 FRET ratio;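 active = inhibition above the mean over all tested compounds plus 3 SD, cut at about 21% in these data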
Target sequence (Q99836 whole entry, looked up): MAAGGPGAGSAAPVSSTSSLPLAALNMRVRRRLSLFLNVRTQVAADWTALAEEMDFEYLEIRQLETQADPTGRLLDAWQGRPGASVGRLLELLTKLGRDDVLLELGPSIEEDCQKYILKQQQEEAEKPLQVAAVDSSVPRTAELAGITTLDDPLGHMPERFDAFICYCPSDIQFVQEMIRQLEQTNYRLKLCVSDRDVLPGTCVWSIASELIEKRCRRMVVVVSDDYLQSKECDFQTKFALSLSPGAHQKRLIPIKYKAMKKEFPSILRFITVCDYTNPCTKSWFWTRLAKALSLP
Target sequence (Q9NR96 whole entry, looked up): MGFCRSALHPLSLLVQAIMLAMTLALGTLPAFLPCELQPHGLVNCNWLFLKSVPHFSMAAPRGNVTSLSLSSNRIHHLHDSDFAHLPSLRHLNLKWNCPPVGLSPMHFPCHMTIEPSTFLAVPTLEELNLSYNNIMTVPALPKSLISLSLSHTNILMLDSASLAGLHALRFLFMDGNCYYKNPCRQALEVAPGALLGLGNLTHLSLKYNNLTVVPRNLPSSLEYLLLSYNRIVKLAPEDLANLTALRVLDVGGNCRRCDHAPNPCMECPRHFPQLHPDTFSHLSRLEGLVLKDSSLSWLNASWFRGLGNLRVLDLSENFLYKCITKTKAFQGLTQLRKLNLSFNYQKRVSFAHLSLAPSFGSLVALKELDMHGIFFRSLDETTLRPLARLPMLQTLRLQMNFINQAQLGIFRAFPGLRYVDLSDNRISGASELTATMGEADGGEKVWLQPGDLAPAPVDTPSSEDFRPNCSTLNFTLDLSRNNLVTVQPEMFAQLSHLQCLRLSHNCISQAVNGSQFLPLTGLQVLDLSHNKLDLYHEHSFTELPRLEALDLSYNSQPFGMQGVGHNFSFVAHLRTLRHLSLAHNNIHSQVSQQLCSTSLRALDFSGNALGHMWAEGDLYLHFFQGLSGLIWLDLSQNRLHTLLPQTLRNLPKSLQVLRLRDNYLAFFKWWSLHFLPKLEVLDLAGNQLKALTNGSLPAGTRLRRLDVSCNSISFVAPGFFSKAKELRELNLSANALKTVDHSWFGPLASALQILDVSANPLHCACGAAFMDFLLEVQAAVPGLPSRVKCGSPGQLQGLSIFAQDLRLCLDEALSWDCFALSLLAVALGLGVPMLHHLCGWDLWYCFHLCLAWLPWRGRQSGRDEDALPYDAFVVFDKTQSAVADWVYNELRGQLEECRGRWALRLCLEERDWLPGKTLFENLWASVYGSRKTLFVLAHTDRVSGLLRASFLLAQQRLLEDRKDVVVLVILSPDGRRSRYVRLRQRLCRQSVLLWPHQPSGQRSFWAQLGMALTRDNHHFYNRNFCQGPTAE
TLR4-MyD88 BLA: blocks binding of human TLR4 to MyD88; O00206+Q99836; HeLa CL3-4 TLR4/MyD88 BLA complementation, FRET ratio; inhibition, % at 8.4 µM; 0.18% of 200,000 active; AID 861; in the data active = inhibition above about 25%
MC4R barr ag: human MC4R beta-arrestin agonism confirmation. shares compounds with MC4R barr agon. U2OS MC4R beta-arrestin recruitment, luminescence; scaled DMSO 0%, Melanotan II 100%. activation, % at 8.9 µM. 31% of 2,400 active;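 active = mean activation across replicates above the hit cutoff set in the earlier primary screen, cut at about 8% in these data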
MOR DOR agonist: activates mu-delta opioid heterodimer, MC4R agonist counter-screen; shares compounds with MC4R barr agon; U2OS PathHunter beta-arrestin, beta-gal luminescence; percent of deltorphin B response, DMSO zero; activation, % at 9.2 µM; 5.8% of 2,400 active; AID 602194;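 active = mean activation across replicates exceeds the hit threshold derived in the earlier primary screen, cut at about 18% in these data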
A number is an active result; ! = a repeat was not active. In the library only some 1.8% were active in any assay of this set; here they are far more common.

COc1ccc(C2CC(c3ccc(F)cc3)=NN2c2ccccc2)cc1OC (centres undefined) was read as NOD2-RIPK2 inh inactive, MC4R antagonist inactive, MC4R barr agon inactive and TLR9-MyD88 inh inactive.
COc1c(O)cc2c(c1O)[C@@H]1O[C@H](CO)[C@@H](O)[C@H](O)C1OC2=O (some centres undefined) was read as NOD2-RIPK2 inh inactive, MC4R antagonist inactive, MC4R barr agon inactive and TLR9-MyD88 inh inactive.
Screening Cc1ccc(S(=O)(=O)N2CCCN(S(=O)(=O)c3ccc(C(F)(F)F)cc3)CC2)cc1 returned NOD2-RIPK2 inh inactive, MC4R antagonist inactive, MC4R barr agon 28, TLR9-MyD88 inh inactive, TLR4-MyD88 BLA inactive, MC4R barr ag 14 and MOR DOR agonist 30.
`COc1cc(C(=O)NCC2CCCO2)ccc1OCc1ccccc1Cl` (centres undefined) gave NOD2-RIPK2 inh inactive, MC4R antagonist inactive, MC4R barr agon inactive and TLR9-MyD88 inh inactive.
For CNS(=O)(=O)c1cccc(C(=O)OCC(=O)Nc2ccc(-c3nc4ccc(C)cc4s3)cc2)c1 the results were NOD2-RIPK2 inh inactive, MC4R antagonist inactive, MC4R barr agon 15.6, TLR9-MyD88 inh inactive, TLR4-MyD88 BLA inactive, MC4R barr ag inactive and MOR DOR agonist inactive.
CC1CCC(C(C)C)C(OC(=O)COC(=O)c2ccc(N)cc2)C1 (centres undefined) was read as NOD2-RIPK2 inh inactive, MC4R antagonist inactive, MC4R barr agon inactive, TLR9-MyD88 inh inactive and TLR4-MyD88 BLA inactive.
`Cc1nc(NC(=O)/C=C/c2ccc(C(C)(C)C)cc2)sc1C(=O)N(C)C` gave NOD2-RIPK2 inh inactive, MC4R antagonist inactive, MC4R barr agon inactive, TLR9-MyD88 inh inactive and TLR4-MyD88 BLA inactive.
Clc1ccc(C2=Nn3c(nnc3-c3cc(-c4ccccc4)n[nH]3)SC2)cc1 was read as NOD2-RIPK2 inh inactive, MC4R antagonist inactive, MC4R barr agon 40.7, TLR9-MyD88 inh inactive, TLR4-MyD88 BLA inactive, MC4R barr ag 22.7 and MOR DOR agonist inactive.
For COc1ccc(-c2cc(NC=O)c3ncc(-c4ccc(C(C)=O)cc4)n3c2)cc1OC the results were NOD2-RIPK2 inh inactive, MC4R antagonist inactive, MC4R barr agon 11.2, MC4R barr ag 9.0 and MOR DOR agonist inactive.
Screening O=C(CSC1=Nc2ccccc2C2CC=NN12)Nc1ccc(F)cc1Cl (centres undefined) returned NOD2-RIPK2 inh inactive, MC4R antagonist inactive, MC4R barr agon 26, TLR9-MyD88 inh inactive, TLR4-MyD88 BLA inactive, MC4R barr ag inactive and MOR DOR agonist inactive.
For CC1CCN(c2ccc3c(c2)S(=O)(=O)c2cccc(C(=O)NCc4cccc(F)c4)c2C3=O)CC1 the results were NOD2-RIPK2 inh inactive, MC4R antagonist inactive, MC4R barr agon inactive and TLR9-MyD88 inh inactive.
Screening O=C(Nc1ccccc1)Nc1sccc1-c1nc2ccccc2s1 returned NOD2-RIPK2 inh inactive, MC4R antagonist inactive, MC4R barr agon 16.6, MC4R barr ag inactive and MOR DOR agonist inactive.
For CC12CCC(=O)N1C(C(=O)OCC(=O)Nc1ccc(Cl)c(Cl)c1)CS2 (centres undefined) the results were NOD2-RIPK2 inh inactive, MC4R antagonist inactive, MC4R barr agon inactive, TLR9-MyD88 inh inactive and TLR4-MyD88 BLA inactive.
`CCOC(=O)n1c(=O)n(Cc2ccccc2)c2ccccc21` gave NOD2-RIPK2 inh inactive, MC4R antagonist inactive, MC4R barr agon inactive, TLR9-MyD88 inh inactive and TLR4-MyD88 BLA inactive.
CC1(C(=O)NS(=O)(=O)c2ccccc2)CCN1C(=O)CC1CC1 (centres undefined) was read as NOD2-RIPK2 inh inactive, MC4R antagonist inactive and MC4R barr agon inactive.
Screening O=C(CSc1ncn[nH]1)N1CCOCC1 returned NOD2-RIPK2 inh inactive, MC4R antagonist inactive, MC4R barr agon inactive, TLR9-MyD88 inh inactive and TLR4-MyD88 BLA inactive.
For CC1CCC(C(C)C)C(OC(=O)Cn2c(-c3ccc(Br)cc3)[n+](C)c3ccccc32)C1 (centres undefined) the results were NOD2-RIPK2 inh inactive, MC4R antagonist inactive, MC4R barr agon 12, TLR9-MyD88 inh inactive, TLR4-MyD88 BLA inactive, MC4R barr ag 13! and MOR DOR agonist inactive.
`CC(=O)Nc1cc(-c2ccsc2)cn2c(-c3ccc(F)cc3)cnc12` gave NOD2-RIPK2 inh inactive, MC4R antagonist inactive, MC4R barr agon 18.4, MC4R barr ag 13.4 and MOR DOR agonist inactive.

Bioassay records from PubChem.
